Measured values of several laboratories.
Compare with care: the assays were run in different laboratories.
Target: Mitogen-activated protein kinase kinase kinase 3 (MAP3K3, Homo sapiens, UniProt Q99759)
Residues used in one study (Q99759 1-626): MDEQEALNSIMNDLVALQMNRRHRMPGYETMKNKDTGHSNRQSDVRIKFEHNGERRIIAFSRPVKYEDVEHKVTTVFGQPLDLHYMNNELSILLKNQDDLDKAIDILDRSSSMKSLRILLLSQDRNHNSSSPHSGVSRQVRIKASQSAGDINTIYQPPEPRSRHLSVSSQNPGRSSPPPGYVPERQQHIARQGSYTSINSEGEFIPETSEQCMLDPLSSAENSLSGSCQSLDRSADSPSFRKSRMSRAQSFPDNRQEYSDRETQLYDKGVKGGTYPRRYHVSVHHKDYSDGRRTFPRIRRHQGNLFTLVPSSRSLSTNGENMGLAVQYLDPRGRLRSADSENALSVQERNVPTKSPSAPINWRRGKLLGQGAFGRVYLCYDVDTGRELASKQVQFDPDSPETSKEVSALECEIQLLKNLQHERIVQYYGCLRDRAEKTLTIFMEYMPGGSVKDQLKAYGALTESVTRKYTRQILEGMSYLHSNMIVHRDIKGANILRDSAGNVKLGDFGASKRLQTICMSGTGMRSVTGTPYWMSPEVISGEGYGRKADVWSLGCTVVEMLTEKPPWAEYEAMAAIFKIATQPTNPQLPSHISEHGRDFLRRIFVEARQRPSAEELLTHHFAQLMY

SMILES	read-out	mode	technique	concentration	quantity	result
Cc1ccc(C(=O)Nc2ccc(CN3CCN(C)CC3)c(C(F)(F)F)c2)cc1C#Cc1cnc2cccnn12	enzyme activity	inhibitor	–	23.5 nM	remaining activity	34%
Cn1cc(Cl)c2c(Oc3c(F)cc(Nc4cc(Cl)nc(N)n4)cc3F)ccnc21	cell-free assay	–	competition with immobilised ligand	0.1 µM	remaining binding	90%
Cc1ccc(NC(=O)c2ccc(CN3CCN(C)CC3)cc2)cc1Nc1nc(-c2cccnc2)cs1	cell-free assay	–	–	0.5 µM	remaining signal	108%
CC(C)(O)[C@H]1CC[C@H](Nc2ccc3ncc(-c4cccc(C(F)(F)F)c4)n3n2)CC1	enzyme activity	inhibitor	–	1 µM	remaining activity	92.2%
CS(=O)(=O)CCNCc1ccc(-c2ccc3ncnc(Nc4ccc(OCc5cccc(F)c5)c(Cl)c4)c3c2)o1	cell-free assay	–	–	0.5 µM	remaining signal	110%
COc1ccc(F)cc1C(=O)NCc1ccc(-c2nn([C@@H](C)C(F)(F)F)c(N)c2C(N)=O)cc1	target engagement in cells	inhibitor	chemoproteomics	10 nM	inhibition	4.7%
COc1cc2c(N3CCN(C(=O)Nc4ccc(OC(C)C)cc4)CC3)ncnc2cc1OCCCN1CCCCC1	cell-free assay	–	–	0.5 µM	remaining signal	106%
CN1CC(Oc2cnc(C#N)cc2-c2ccn3nc(NC(=O)C4CC4)cc3c2)C1	enzyme activity	inhibitor	–	1 µM	inhibition	3%
CS(=O)(=O)c1cc(C2(NC(=O)c3cncc4c3cnn4-c3ccc(F)cc3)CC2)ccn1	cell-free assay	–	competition with immobilised ligand	1 µM	remaining binding	92%
COc1cc(Cl)c(C(=O)N[C@@H](CN[C@H]2CC[C@@H](N)CC2)Cc2ccc(C#N)cc2)cc1-c1ccc(CN[C@H](C)c2ccc(C)cc2)o1	enzyme activity	inhibitor	–	1 µM	remaining activity	95%
CN([C@@H]1CCc2c(CC(=O)O)c3cc(S(C)(=O)=O)ccc3n2C1)S(=O)(=O)c1ccc(F)cc1	cell-free assay	–	competition with immobilised ligand	1 µM	remaining binding	85%
CC(C)(C)c1nc2c(s1)c1nc(N)ncc1c1ccc(NS(=O)(=O)c3c(F)cccc3F)c(F)c12	enzyme activity	inhibitor	radiometric	1 µM	remaining activity	117%
O=C(NS(=O)(=O)c1ccc(NCC2CCOCC2)c([N+](=O)[O-])c1)c1ccc(N2CCN(Cc3ccc(C(F)(F)F)cc3-c3ccc(Cl)cc3)CC2)cc1Oc1cnc2[nH]ccc2c1	cell-free assay	–	competition with immobilised ligand	1 µM	remaining binding	82%
N#CCCc1ccc2c(c1)-c1[nH]c3ccc([N+](=O)[O-])cc3c1CC(=O)N2	cell-free assay	–	–	0.5 µM	remaining signal	83.3%
C[C@H](c1ccc(F)cc1)N(Cc1cccc(C(=O)O)c1)C(=O)c1cnc2ccccc2c1	cell-free assay	–	competition with immobilised ligand	1 µM	remaining binding	100%
O=C(Nc1cnn(-c2csc(C(=O)NC3COC3)c2)c1)Nc1ccccc1Cl	enzyme activity	inhibitor	–	5 µM	remaining activity	113%
